High-throughput results (PubChem BioAssay)
Shown are actives, neighbours in structure and some others; about 2% of the full set was active somewhere.
ARFGAP1 inhibitor: inhibits rat ARF GTPase activating protein 1 | Q62848 | inhibition, % at 16.5 µM | 360,000 tested, 0.26% active | Arfgap1-stimulated ARF1 GTP hydrolysis, GDP FP detection;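 active means inhibition above a per-plate limit, mean inhibition of low control wells plus 3 SD, cut at about 25% in these data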;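 further: 0% = DMSO wells with enzyme and 100% = wells lacking Arfgap1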
Target sequence (Q62848 1-136 limits assumed): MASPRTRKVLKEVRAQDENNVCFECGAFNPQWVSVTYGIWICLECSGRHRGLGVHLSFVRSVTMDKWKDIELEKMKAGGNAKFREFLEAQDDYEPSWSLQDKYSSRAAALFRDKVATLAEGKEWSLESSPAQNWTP
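Replicates: Single well per compound | Assay system: Truncated rat Arfgap1 GAP domain | Control set: No-Arfgap1 wells (100%) versus DMSO full-reaction wells (0%) | Times: Enzyme reaction 120 min at 25 °C after 20 min preincubation | Reagent: Human ARF1(Δ1-17)-GTP substrate | Measured by: Tracer-displacement fluorescence polarization with EDTA stop, 620/688 nm | Measure: Percent inhibition of Arfgap1-stimulated GTP hydrolysis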
UHRF1 binding: blocks human UHRF1 binding to methylated DNA; 370,000 tested, 0.75% active; UHRF1 binding to methylated oligo, TR-FRET; Q96T88; inhibition, % at 4.4 µM; AID 687016; in the data active means inhibition above about 21%;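 further: UHRF1 SRA domain binding a hemimethylated CpG hairpin DNA probe; 0% = median of test compound wells and 100% = reference inhibitor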
ASAP1 inh: inhibitors of human ASAP1 ArfGAP activity; Q9ULH1; ASAP1-stimulated ARF1 GTP hydrolysis, GDP FP detection; inhibition, % at 16.5 µM; 360,000 tested, 0.19% active; AID 624377; in the data active means inhibition above about 25%;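 further: 0% = vehicle with enzyme and substrate and 100% = no enzyme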
TCR CD3 inh: human TCR-CD3 binding inhibition | 360,000 tested, 0.37% active | TAMRA-labeled TCR probe fluorescence, biochemical | AID 651800 | inhibition, % at 9.4 µM; in the data active means inhibition above about 19%;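 further: recombinant mutant TCR 2C K166C tagged with TAMRA read by polarization; 0% = receptor in buffer alone and 100% = receptor with positive control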
LEDGF integ inh: blocks HIV-1 LEDGF/p75-dependent DNA integration. inhibition, % at 3.7 µM. TR-FRET IN-LEDGF/p75 DNA integration, Eu/Cy5. 370,000 tested, 0.64% active. AID 743269;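 active means inhibition above the screen-wide mean plus 3 SD, cut at about 13% in these data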;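 further: signal is the Cy5 over europium emission ratio at 671 and 618 nm; 0% = plate median of compound wells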
MBD2 inh: blocks human MBD2 binding to methylated DNA; 370,000 tested, 0.31% active; AID 686964; TR-FRET, MBD2 binding to methylated oligonucleotide; inhibition, % at 4.4 µM; Q9UBB5; in the data active means inhibition above about 13%
Target sequence (Q9UBB5 whole entry, looked up): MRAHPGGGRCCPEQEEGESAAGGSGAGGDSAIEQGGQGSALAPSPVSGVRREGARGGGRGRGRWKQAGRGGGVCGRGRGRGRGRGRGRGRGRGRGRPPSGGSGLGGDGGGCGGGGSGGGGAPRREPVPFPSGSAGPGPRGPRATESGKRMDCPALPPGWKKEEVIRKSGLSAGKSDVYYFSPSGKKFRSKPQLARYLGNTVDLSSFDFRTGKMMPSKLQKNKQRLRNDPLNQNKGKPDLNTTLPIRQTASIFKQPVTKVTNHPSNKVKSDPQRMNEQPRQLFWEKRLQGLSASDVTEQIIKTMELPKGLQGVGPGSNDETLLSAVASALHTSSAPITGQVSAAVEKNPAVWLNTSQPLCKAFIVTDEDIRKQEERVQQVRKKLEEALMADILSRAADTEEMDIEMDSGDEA
* marks the source's active call; other numbers are inactive results; x = no result given; ! = a repeat was not active.

SMILES | ARFGAP1 inhibitor | UHRF1 binding | ASAP1 inh | TCR CD3 inh | LEDGF integ inh | MBD2 inh
Cc1ccc(OCC(=O)Nc2ccc(S(=O)(=O)N3CCN(C)CC3)cc2)cc1 | 12.3 | 45.6* | -4.1 | 6.4 | -1.4 | 3.0
CCCCCCNC(=O)O[C@H]1Cn2c(=O)ccc(=O)n2[C@@H]2CN(S(=O)(=O)c3ccc(C)cc3)C[C@]12O | -3.8 | -0.6 | 2.7 | -2.6 | -0.4 | 3.3
O=C(Nc1ccc(Br)cc1F)c1nc[nH]c1C(=O)N1CCc2ccccc2C1 | 8.8 | -1.4 | -9.1 | 6.6 | -0.7 | 1.5
COc1ccc(OC)c(COC(=O)c2cccc(S(=O)(=O)N3CCCCC3)c2)c1 | -1.1 | 20.8* | -1.1 | -4.8 | -5.6 | 5.8
CC(=O)N1CCc2cc(S(=O)(=O)CCC(=O)Nc3ccccc3F)ccc21 | 20.4 | -2.6 | -7.6 | 2.2 | 2.2 | -6.3
Cn1cc(Cc2ccc(C(=O)N3CCN(Cc4ccccc4)CC3)cn2)c2ccccc21 | 0.1 | -2.4 | 4.8 | 5.5 | -0.8 | -3.4
CCc1ccc(OCC(=O)Nc2ccc(-c3cc4ccccc4oc3=O)c(OC)c2)cc1 | 3.5 | 0.4 | 11.6 | 7.1 | -2.3 | -0.7
CCOP(=O)(OCC)c1nc(-c2cccc3ccccc23)oc1NCc1ccc(OC)cc1 | 11.1 | 24.5* | 1.3 | -5.4 | 6.0 | 9.2
COCCNc1oc(/C=C/c2cccs2)nc1S(=O)(=O)c1ccccc1 | 7.0 | 52.9* | 15.4 | 2.4 | -4.1 | 1.5
O=C(O)CCCNc1n[nH]c(=O)[nH]c1=O | 6.2 | 25.6* | 16.5 | 7.0 | 0.7 | 1.4
CC1(C(=O)NCc2cccnc2)CCN1C(=O)c1cccc(F)c1 (configuration not stated) | 5.9 | 7.5 | -8.5 | -5.3 | 1.8 | 3.9
Cc1ccc(C(=O)OCC(=O)N2CCCCCC2)c(O)c1 | 5.0 | 29.1* | 3.1 | 3.1 | -4.9 | 2.0
COc1ccccc1N1CCN(S(=O)(=O)c2ccc3c(c2)NC(=O)C(C)S3)CC1 (configuration not stated) | 9.6 | 0.5 | -3.8 | -0.5 | 4.4 | -1.5
Cc1ccc(NC(=O)C(OC(=O)c2ccccc2Cl)c2ccccc2)cc1Cl (configuration not stated) | 5.4 | 4.1 | 7.5 | -6.2 | 1.9 | 3.0
Nc1ccc2nc(SCc3ccccc3F)sc2c1 | 4.8 | 22.8* | 2.5 | 0.2 | -0.5 | -1.2
COc1ccccc1NC(=S)N1CCN(c2nc(-c3ccccc3)cs2)CC1 | 1.8 | -2.3 | 5.8 | -0.6 | -1.0 | 2.6
O=C(Cn1cc(COc2ccccc2[N+](=O)[O-])nn1)c1ccc(O)cc1 | 9.5 | 1.4 | 4.6 | 3.1 | -0.6 | -2.6
CN(C)S(=O)(=O)c1cccc(NC(=S)Nc2cc(Cl)cc(Cl)c2)c1 | 6.2 | 0.3 | -0.3 | 1.4 | -4.6 | 0.6
COc1ccccc1Cc1c(C(C)(C)C)nc2ccc(C)cn12 | 8.9 | 22.8* | 9.4 | 4.3 | -1.6 | 2.2
COc1cccc(-c2cccc3c2NC(=O)C3(C)Cc2ccccc2F)c1 (configuration not stated) | 5.0 | -1.8 | 11.3 | -5.2 | -1.4 | 1.0
Cc1c(C)n(C(=O)CSc2nc3ccccc3[nH]2)c2ccccc12 | 14.5 | 47.2* | -4.2 | 17.7 | 3.3 | 8.6
Cc1ccccc1NC(=O)c1c(C)cc(=O)oc1C | -1.1 | 3.7 | 9.2 | 0.9 | -1.3 | 4.9
COC(=O)c1ccc2nc(-c3ccc(C#N)cc3)c(Cc3cccc(Cl)c3)n2c1 | 2.2 | 21.2* | -8.2 | 0.0 | 1.1 | 2.9
CCOC(=O)c1c(C)n(O)c2ccc(Cl)cc2c1=O | 8.2 | 25.4* | 2.1 | -5.5 | -2.5 | 7.3
CC(C)C[C@@H](COCc1ccc([N+](=O)[O-])cc1)N1CCN(C(=O)c2ccc(C(F)(F)F)cc2)CCC1=O | -3.2 | 21.5* | 1.6 | 0.0 | -1.8 | 5.0
SMILES | ARFGAP1 inhibitor | UHRF1 binding | ASAP1 inh | TCR CD3 inh | LEDGF integ inh | MBD2 inh
CC(NC(=O)c1ccc(S(=O)(=O)N(C)C)cc1)c1ccccc1 (configuration not stated) | 1.1 | 21.3* | -11.8 | 0.3 | 0.5 | 7.1
Cc1cc(C)c(N=Cc2c(O)n(-c3nccs3)c(=O)c3ccccc23)c(C)c1 | -0.2 | 27.3* | 2.8 | 1.3 | -0.2 | 5.6
Cc1c(NC(=O)/C=C/c2cn(-c3ccccc3)nc2-c2ccc(F)cc2)c(=O)n(-c2ccccc2)n1C | -9.4 | 47.2* | -0.4 | 0.8 | 3.5 | -3.5
CCc1ccc(-n2c(=O)c3c(C)c(C(=O)N(C)C)sc3n(CC(=O)NCC3CCCO3)c2=O)cc1 (configuration not stated) | -8.4 | 5.1 | 6.8 | 10.8 | -1.6 | 6.7
O=C(NC1CCCCCC1)C1CCN(S(=O)(=O)c2c(Cl)cccc2Cl)CC1 | -11.0 | -3.8 | -3.0 | 0.9 | -3.6 | 2.4
CS(=O)(=O)N[C@@H]1C[C@@H]2O[C@H](CO)CC[C@@H]2O[C@@H]1CCc1ccc(-c2ccccc2F)cc1 | x | 0.3 | x | x | 3.3 | -1.1
CC(OC(=O)Cc1c[nH]c2ccccc12)C(=O)NC1CCCCC1C (configuration not stated) | -1.5 | 23.0* | 6.4 | 2.5 | 0.8 | 7.7
COc1ccccc1CCc1nnc(CCC(=O)NCCOc2cccnc2)o1 | -5.1 | 24.7* | 14.9 | 7.0 | 3.0 | 3.6
CCN1CCN(c2cc(C)c3cc(NC(=O)c4cccnc4Cl)ccc3n2)CC1 | 7.0 | 1.8 | 3.2 | -3.1 | 1.4 | 3.4
O=C(NN1CC(C(=O)OCc2ccccc2F)CC1=O)c1ccccc1 (configuration not stated) | 9.6 | 21.8* | 0.1 | -2.5 | 0.0 | 4.7
CCN1CCN(Cc2ccc(NC(=O)c3cc(NC(=O)c4cc(-c5ccc(OC)cc5)n[nH]4)cc(OC)c3)cc2C(F)(F)F)CC1 | 31.0* | -2.8 | 26.2* | 27.9* | -1.2 | -5.7
CCCCN1CC(=O)N2[C@H](C[C@@]3(C)c4ccccc4N(S(=O)(=O)c4ccccc4)[C@@H]23)C1=O | x | 5.9 | x | x | -3.4 | -1.6
Oc1ccc(-c2csc(Nc3ccccn3)n2)cc1O | 5.5 | -3.1 | 6.7 | 15.5 | 0.5 | -8.4
COc1cccc(C(=O)O[C@H]2[C@H](C)NS(=O)(=O)[C@H]3C[C@@H]4C=C[C@]23O4)c1 | 5.6 | -0.9 | 10.9 | 3.6 | -1.4 | 1.2
C[C@H]1[C@H](NC(=O)C(=NOC(C)(C)C(=O)O)c2csc(N)n2)C(=O)N1S(=O)(=O)O | -6.0 | 25.4* | 3.0 | -0.3 | -2.2 | 2.0
